Laboratory results published in ChEMBL document CHEMBL1156077, “Piperazinyl-glutamate-pyrimidines as potent P2Y12 antagonists for inhibition of platelet aggregation” (Bioorg Med Chem Lett, 2009).
Calls of active or inactive are those of the source. No cut-off for these calls is given here.

Key:
P2Y purinoceptor 12 [1] = molecular target: T1, P2Y purinoceptor 12 (Homo sapiens, UniProt Q9H244); assay: Binding affinity at human recombinant P2Y12 receptor expressed in CHO cells by radioligand binding assay; type: cell-based
Method in brief: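 Washed membranes from CHO cells transfected with synthetic human P2Y12 gene. Compounds as 7-point threefold dilutions, triplicate, 1 h at room temperature. Nonspecific binding defined with 300 nM 2-MeSADP. Filtered, washed with ice-cold Tris pH 7.4. Single-site fit; IC50 converted to Ki by Cheng–Prusoff, geometric mean of n≥2.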

P2Y purinoceptor 12 [2] = molecular target: T1, P2Y purinoceptor 12; assay: Binding affinity at human recombinant P2Y12 receptor expressed in CHO cells by radioligand binding assay in presence of 0.4% human serum albumin; type: cell-based
Method in brief: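 Membranes from CHO cells transfected with a synthetic human P2Y12 gene, with 0.4% human serum albumin added to the binding buffer (50 mM Tris, 100 mM NaCl, 1 mM EDTA). Seven-point threefold dilutions were run in triplicate, 1 h at room temperature, then filtered. Ki from IC50 by Cheng-Prusoff.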

[3] = Selectivity for human P2Y12 receptor over P2Y13
[4] = Selectivity for human P2Y12 receptor over P2Y1
P2Y purinoceptor 12 [5] = molecular target: T1, P2Y purinoceptor 12; assay: Ratio of compound IC50 to thienopyrimidine IC50 for P2Y12 receptor in human platelet rich plasma assessed as inhibition of ADP-induced platelet aggregation by light transmission aggregometry
Method in brief: (§1)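 Human platelet-rich plasma was pre-incubated 5 min at 37 °C with compound across seven concentrations (10 down to 0.156). Aggregation was started with ADP (20, final) and followed by light transmission at 626 nm for 15 min at 37 °C. Duplicate concentration-response data were read at the 15-min end-point. IC50 was divided by the IC50 of the thienopyrimidine reference run on the same plate.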

P2Y purinoceptor 12 [6] = molecular target: T1, P2Y purinoceptor 12; assay: Ratio of compound IC50 to AZD-6140 IC50 for P2Y12 receptor in human platelet rich plasma assessed as inhibition of ADP-induced platelet aggregation by light transmission aggregometry
Method in brief: as §1, with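 “AZD-6140” for “the thienopyrimidine reference”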

Liver microsomes [7] = assay: Metabolic stability in rat liver microsomes assessed as compound remaining; type: ADME, Microsome
Method in brief: (§2)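 Compounds incubated 30 min with human or rat liver microsomes; percent of parent compound remaining measured.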

Liver microsomes [8] = assay: Metabolic stability in human liver microsomes assessed as compound remaining; type: ADME, Microsome; method in brief: as §2
CYP1A2 = molecular target: T2, CYP1A2 (Homo sapiens, UniProt P05177); assay: Inhibition of CYP1A2 at 3 uM after 30 mins; type: ADME
T2 sequence (P05177 whole entry): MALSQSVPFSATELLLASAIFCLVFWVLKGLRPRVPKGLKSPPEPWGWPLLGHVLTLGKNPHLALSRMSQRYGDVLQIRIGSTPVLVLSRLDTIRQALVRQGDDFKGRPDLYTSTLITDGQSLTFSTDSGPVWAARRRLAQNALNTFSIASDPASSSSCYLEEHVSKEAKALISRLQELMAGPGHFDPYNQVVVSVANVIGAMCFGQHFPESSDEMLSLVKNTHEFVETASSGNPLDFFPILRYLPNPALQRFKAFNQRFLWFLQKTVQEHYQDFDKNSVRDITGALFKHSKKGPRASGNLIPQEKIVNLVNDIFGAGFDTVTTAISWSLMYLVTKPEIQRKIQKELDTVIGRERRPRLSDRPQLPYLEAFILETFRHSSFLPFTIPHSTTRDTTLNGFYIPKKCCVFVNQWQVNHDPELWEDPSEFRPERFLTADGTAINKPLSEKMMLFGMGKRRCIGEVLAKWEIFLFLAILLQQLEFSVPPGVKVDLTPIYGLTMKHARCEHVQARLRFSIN
Method in brief: (§3)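 Each CYP isoform assayed separately at a single 3 µM compound concentration in duplicate, with at least one isoform-specific positive control inhibitor. Incubation 30 min at 37 °C; end-point measurement gives percent inhibition.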

CYP2C9 = CYP2C9 (Homo sapiens, UniProt P11712); assay: Inhibition of CYP2C9 at 3 uM after 30 mins; type: ADME; method in brief: as §3
CYP2D6 = CYP2D6 (Homo sapiens, UniProt P10635); assay: Inhibition of CYP2D6 at 3 uM after 30 mins; type: ADME; method in brief: as §3
CYP3A4 = CYP3A4 (Homo sapiens, UniProt P08684); assay: Inhibition of CYP3A4 at 3 uM after 30 mins; type: ADME; method in brief: as §3
hERG (KCNH2) = hERG (KCNH2) (Homo sapiens, UniProt Q12809); assay: Displacement of Cy3B-tagged N-desmethyl dofetilide from human ERG expressed in HEK cells at 10 uM after 120 mins; type: cell-based, HEK293; details: HEK cells that express human ERG, probe Cy3B-tagged N-desmethyl dofetilide
Method in brief: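 Fluorescence polarization competition assay with HEK-hERG membrane homogenates and Cy3B-tagged N-desmethyl dofetilide tracer. Compound tested at a single 10 µM concentration, 120 min incubation, end-point read for percent inhibition.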

[9] = Effective half life in Sprague-Dawley rat at 2 mg/kg, iv and 5 mg/kg, po; type: ADME, organism-based; details: in vivo
[10] = Clearance in Sprague-Dawley rat at 2 mg/kg, iv and 5 mg/kg, po; type: ADME, organism-based; details: in vivo
[11] = Volume of distribution at steady state in Sprague-Dawley rat at 2 mg/kg, iv and 5 mg/kg, po; type: ADME, organism-based; details: in vivo, read-out: Vdss
[12] = Oral bioavailability in Sprague-Dawley rat at 5 mg/kg; type: ADME, organism-based; details: in vivo

Chain of CYP3A4 (P08684 whole entry): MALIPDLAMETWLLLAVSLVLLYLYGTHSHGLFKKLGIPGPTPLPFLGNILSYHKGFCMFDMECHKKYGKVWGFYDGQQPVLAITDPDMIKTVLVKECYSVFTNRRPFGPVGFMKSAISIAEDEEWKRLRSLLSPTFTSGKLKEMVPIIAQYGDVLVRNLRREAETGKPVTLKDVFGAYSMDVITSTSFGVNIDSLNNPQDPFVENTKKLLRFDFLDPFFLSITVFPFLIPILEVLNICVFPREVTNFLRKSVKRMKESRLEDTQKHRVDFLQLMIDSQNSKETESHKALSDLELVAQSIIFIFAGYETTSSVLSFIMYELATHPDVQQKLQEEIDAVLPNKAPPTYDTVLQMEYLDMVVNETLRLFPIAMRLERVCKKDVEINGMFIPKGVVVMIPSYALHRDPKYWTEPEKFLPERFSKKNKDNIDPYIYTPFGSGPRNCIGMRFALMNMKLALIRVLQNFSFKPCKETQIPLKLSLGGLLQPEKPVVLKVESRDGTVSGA
Chain of hERG (KCNH2) (Q12809 whole entry): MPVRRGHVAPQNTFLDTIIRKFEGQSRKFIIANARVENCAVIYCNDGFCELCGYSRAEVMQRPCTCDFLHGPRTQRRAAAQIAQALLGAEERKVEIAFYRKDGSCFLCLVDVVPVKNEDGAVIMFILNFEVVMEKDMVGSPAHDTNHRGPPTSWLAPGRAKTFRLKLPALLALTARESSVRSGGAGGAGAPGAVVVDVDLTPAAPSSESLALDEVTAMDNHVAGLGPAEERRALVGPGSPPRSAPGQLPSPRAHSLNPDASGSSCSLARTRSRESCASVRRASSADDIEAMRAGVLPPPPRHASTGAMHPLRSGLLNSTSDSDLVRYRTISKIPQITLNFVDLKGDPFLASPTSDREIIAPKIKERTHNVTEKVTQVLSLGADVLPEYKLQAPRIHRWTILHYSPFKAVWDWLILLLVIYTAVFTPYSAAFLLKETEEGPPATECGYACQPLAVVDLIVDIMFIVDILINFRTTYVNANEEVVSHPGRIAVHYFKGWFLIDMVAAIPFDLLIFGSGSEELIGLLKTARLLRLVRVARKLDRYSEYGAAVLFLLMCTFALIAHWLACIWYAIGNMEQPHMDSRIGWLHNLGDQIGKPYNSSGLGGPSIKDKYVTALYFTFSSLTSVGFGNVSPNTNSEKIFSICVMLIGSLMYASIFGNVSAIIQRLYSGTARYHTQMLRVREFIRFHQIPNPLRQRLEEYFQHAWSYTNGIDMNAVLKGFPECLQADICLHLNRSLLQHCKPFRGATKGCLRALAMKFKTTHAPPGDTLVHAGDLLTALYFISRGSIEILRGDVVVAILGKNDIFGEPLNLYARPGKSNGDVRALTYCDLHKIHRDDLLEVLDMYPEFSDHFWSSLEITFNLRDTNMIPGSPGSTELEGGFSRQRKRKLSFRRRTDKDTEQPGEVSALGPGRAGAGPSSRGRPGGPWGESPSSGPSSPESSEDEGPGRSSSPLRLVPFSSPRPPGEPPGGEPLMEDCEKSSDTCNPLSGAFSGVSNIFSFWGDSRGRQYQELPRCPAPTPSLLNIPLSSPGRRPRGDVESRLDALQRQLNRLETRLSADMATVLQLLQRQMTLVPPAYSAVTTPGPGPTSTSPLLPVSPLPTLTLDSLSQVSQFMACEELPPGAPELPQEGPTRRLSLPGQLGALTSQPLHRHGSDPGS
Chain of CYP2D6 (P10635 whole entry): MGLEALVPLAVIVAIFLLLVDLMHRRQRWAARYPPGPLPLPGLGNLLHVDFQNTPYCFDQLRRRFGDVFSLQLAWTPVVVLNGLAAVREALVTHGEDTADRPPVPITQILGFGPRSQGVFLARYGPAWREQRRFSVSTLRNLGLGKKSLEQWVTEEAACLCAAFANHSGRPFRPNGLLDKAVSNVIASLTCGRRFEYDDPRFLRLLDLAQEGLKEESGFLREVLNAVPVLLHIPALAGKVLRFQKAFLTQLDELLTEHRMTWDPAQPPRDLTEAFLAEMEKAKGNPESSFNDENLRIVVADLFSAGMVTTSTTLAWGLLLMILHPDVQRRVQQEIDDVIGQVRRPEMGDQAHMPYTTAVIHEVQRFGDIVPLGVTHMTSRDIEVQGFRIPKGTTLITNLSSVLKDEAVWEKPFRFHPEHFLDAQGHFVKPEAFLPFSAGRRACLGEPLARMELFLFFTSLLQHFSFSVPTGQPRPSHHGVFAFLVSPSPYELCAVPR
T1 sequence (Q9H244 whole entry): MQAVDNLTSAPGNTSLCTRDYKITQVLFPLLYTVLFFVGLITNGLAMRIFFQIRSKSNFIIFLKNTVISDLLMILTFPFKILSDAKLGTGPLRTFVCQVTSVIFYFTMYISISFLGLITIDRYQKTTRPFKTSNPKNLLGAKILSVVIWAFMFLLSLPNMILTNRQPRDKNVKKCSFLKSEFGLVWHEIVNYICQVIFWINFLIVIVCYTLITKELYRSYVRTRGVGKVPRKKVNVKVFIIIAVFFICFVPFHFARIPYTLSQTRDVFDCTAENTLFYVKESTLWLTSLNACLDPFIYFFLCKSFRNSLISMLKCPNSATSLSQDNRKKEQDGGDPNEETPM
Chain of CYP2C9 (P11712 whole entry): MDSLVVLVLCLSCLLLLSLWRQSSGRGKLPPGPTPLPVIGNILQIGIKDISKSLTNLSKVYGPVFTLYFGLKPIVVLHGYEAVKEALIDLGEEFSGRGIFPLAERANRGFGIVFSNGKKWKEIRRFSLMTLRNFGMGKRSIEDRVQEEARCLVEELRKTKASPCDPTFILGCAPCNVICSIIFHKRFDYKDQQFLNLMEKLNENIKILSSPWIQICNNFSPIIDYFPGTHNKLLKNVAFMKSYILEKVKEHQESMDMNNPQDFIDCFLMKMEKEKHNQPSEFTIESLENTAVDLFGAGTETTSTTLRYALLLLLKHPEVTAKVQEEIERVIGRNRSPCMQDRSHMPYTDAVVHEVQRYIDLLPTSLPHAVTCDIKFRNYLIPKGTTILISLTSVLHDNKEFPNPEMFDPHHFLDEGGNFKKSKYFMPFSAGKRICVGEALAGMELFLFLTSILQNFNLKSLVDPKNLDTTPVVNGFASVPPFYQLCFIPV

Row | SMILES | Ki (P2Y purinoceptor 12 [1]) | Activity (P2Y purinoceptor 12 [2]) | fold change (FC) [3] | fold change (FC) [4] | Ratio IC50 (P2Y purinoceptor 12 [5]) | Ratio IC50 (P2Y purinoceptor 12 [6]) | Stability (Liver microsomes [7]) | Stability (Liver microsomes [8]) | inhibition at 0.5 h, 3 µM (CYP1A2) | inhibition at 0.5 h, 3 µM (CYP2C9) | inhibition at 0.5 h, 3 µM (CYP2D6) | inhibition at 0.5 h, 3 µM (CYP3A4) | half-life [9] | clearance [10] | Vd [11] | bioavailability [12] | inhibition at 2 h, 10 µM (hERG (KCNH2))
1 | CCCCCOC(=O)N1CCN(C(=O)[C@H](CCC(=O)O)NC(=O)c2cc(SC3CCCCC3)nc(-c3ccccc3)n2)CC1 | 70 nM | inactive | > 340 | > 340 | – | – | – | – | – | – | – | – | – | – | – | – | –
2 | CCCCCOC(=O)N1CCN(C(=O)[C@H](CCC(=O)O)NC(=O)c2cc(SCC(F)(F)F)nc(-c3ccccc3)n2)CC1 | 22 nM | inactive | > 340 | > 340 | – | – | – | – | – | – | – | – | – | – | – | – | –
3 | CCCCCOC(=O)N1CCN(C(=O)[C@H](CCC(=O)O)NC(=O)c2cc(SC(C)(C)C)nc(-c3ccccc3)n2)CC1 | 42 nM | inactive | > 340 | > 340 | – | – | – | – | – | – | – | – | – | – | – | – | –
4 | CCCCCOC(=O)N1CCN(C(=O)[C@H](CCC(=O)O)NC(=O)c2nc(-c3ccccc3)cc(N3CCC(COC)CC3)n2)CC1 | 12 nM | – | > 340 | > 340 | 1.4 | 9.5 | > 80% | > 80% | < 25% | < 25% | < 25% | < 25% | 18 min | 6 mL/min/kg | 0.15 L/kg | 6% | < 25%
5 | CCCCCOC(=O)N1CCN(C(=O)[C@H](CCC(=O)O)NC(=O)c2nc(-c3ccccc3)cc(N3CCC(CN)CC3)n2)CC1 | 9.4 nM | – | > 340 | > 340 | 0.2 | 1.2 | > 80% | > 80% | < 25% | < 25% | < 25% | < 25% | 12 min | 16 mL/min/kg | 0.28 L/kg | 1% | < 25%
6 | CCCCCOC(=O)N1CCN(C(=O)[C@H](CCC(=O)O)NC(=O)c2cc(SCCO)nc(-c3ccccc3)n2)CC1 | 4.5 nM | inactive | > 340 | > 340 | – | – | – | – | – | – | – | – | – | – | – | – | –

The next lines start with results.

Row | Ki (P2Y purinoceptor 12 [1]) | Activity (P2Y purinoceptor 12 [2]) | fold change (FC) [3] | fold change (FC) [4] | Ratio IC50 (P2Y purinoceptor 12 [5]) | Ratio IC50 (P2Y purinoceptor 12 [6]) | Stability (Liver microsomes [7]) | Stability (Liver microsomes [8]) | inhibition at 0.5 h, 3 µM (CYP1A2) | inhibition at 0.5 h, 3 µM (CYP2C9) | inhibition at 0.5 h, 3 µM (CYP2D6) | inhibition at 0.5 h, 3 µM (CYP3A4) | half-life [9] | clearance [10] | Vd [11] | bioavailability [12] | SMILES | inhibition at 2 h, 10 µM (hERG (KCNH2))
7 | 17 nM | inactive | > 340 | > 340 | – | – | – | – | – | – | – | – | – | – | – | – | CCCCCOC(=O)N1CCN(C(=O)[C@H](CCC(=O)O)NC(=O)c2cc(SC3CCCC3)nc(-c3ccccc3)n2)CC1 | –
8 | 1.2 nM | – | > 340 | > 340 | 0.1 | 0.7 | > 80% | > 80% | < 25% | < 25% | < 25% | < 25% | 42 min | 31 mL/min/kg | 2 L/kg | 2% | CCCCCOC(=O)N1CCN(C(=O)[C@H](CCC(=O)O)NC(=O)c2cc(N3CCC(CNC)CC3)nc(-c3ccccc3)n2)CC1 | < 25%
9 | 8.4 nM | – | > 340 | > 340 | 0.4 | 2.8 | > 80% | > 80% | < 25% | < 25% | < 25% | < 25% | 54 min | 14 mL/min/kg | 1.1 L/kg | 61% | CCCCCOC(=O)N1CCN(C(=O)[C@H](CCC(=O)O)NC(=O)c2cc(N3CCC(COC)CC3)nc(-c3ccccc3)n2)CC1 | < 25%
10 | 0.46 nM | – | > 340 | > 340 | 0.06 | 0.4 | > 80% | > 80% | < 25% | < 25% | < 25% | < 25% | 48 min | 2 mL/min/kg | 0.2 L/kg | 13% | CCCCCOC(=O)N1CCN(C(=O)[C@H](CCC(=O)O)NC(=O)c2cc(N3CCC(C(=O)N4CCCC4)CC3)nc(-c3ccccc3)n2)CC1 | < 25%
11 | 1.5 nM | – | > 340 | > 340 | 0.1 | 0.6 | > 80% | > 80% | < 25% | < 25% | < 25% | < 25% | 24 min | 6 mL/min/kg | 0.21 L/kg | 38% | CCCCCOC(=O)N1CCN(C(=O)[C@H](CCC(=O)O)NC(=O)c2cc(N3CCC(C(=O)N(CC)CC)CC3)nc(-c3ccccc3)n2)CC1 | < 25%
12 | 0.6 nM | – | > 340 | > 340 | 0.2 | 1.5 | > 80% | > 80% | < 25% | < 25% | < 25% | < 25% | 18 min | 8 mL/min/kg | 0.2 L/kg | 8% | CCCCCOC(=O)N1CCN(C(=O)[C@H](CCC(=O)O)NC(=O)c2cc(N3CCC(C(=O)NCC)CC3)nc(-c3ccccc3)n2)CC1 | < 25%
